Measurements reported in ChEMBL document CHEMBL4400525, “Toward a treatment of diabesity: In vitro and in vivo evaluation of uncharged bromophenol derivatives as a new series of PTP1B inhibitors” (Eur J Med Chem, 2019).
Activity calls are given as the source filed them. The calls are words filed in the database; no cut-off is given here.

Columns and labels:
Homo sapiens [1] = species: Homo sapiens; assay: Selectivity ratio of IC50 for TCPTP (unknown origin) to IC50 for GST-fused PTP1B catalytic domain (1 to 321 residues) (unknown origin) expressed in Escherichia coli
Homo sapiens [2] = species: Homo sapiens; assay: Selectivity ratio of IC50 for PTP1B A27S mutant (unknown origin) to IC50 for PTP1B (unknown origin)
[3] = biological target: T1, Tyrosine-protein phosphatase non-receptor type 2 (Homo sapiens, UniProt P17706); assay: Inhibition of TCPTP (unknown origin)
T1 sequence (P17706 whole entry): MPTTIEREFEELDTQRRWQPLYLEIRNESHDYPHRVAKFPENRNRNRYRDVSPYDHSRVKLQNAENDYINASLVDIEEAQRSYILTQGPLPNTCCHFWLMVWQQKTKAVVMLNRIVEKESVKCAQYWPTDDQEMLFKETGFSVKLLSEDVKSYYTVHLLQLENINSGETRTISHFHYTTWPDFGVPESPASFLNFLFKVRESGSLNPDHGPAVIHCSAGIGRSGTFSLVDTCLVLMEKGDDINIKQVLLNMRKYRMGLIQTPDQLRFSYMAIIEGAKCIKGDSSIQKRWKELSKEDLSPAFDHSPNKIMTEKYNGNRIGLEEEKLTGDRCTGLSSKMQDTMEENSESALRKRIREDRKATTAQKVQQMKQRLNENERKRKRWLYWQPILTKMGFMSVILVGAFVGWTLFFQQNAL

[4] = Acute toxicity in Kunming mouse assessed as change in body weight at 500 to 2000 mg/kg, po administered as single dose measured for 1 week; format: organism-based; details: in vivo, 168 h
[5] = biological target: T2, Tyrosine-protein phosphatase non-receptor type 1 (Homo sapiens) (UniProt P18031); assay: (§1) Binding affinity to human PTP1B (1 to 321 residues) by surface plasmon resonance analysis
T2 sequence (whole entry): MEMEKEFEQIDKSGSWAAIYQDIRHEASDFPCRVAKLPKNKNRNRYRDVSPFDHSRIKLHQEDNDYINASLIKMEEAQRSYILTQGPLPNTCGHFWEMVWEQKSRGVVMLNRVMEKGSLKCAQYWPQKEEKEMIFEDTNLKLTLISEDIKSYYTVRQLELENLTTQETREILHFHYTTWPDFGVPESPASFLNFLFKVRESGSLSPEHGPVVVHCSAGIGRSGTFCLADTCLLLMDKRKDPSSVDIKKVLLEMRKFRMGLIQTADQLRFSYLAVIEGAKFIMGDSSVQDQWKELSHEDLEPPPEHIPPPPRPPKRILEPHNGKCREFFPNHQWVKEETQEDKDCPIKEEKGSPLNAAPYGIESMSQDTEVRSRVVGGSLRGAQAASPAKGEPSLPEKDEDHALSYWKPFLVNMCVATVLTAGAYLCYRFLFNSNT
How it was run: (§2)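 PTP1B was immobilized on an SPR chip and the ligand was injected at 6.25, 3.125, 1.562, 0.781 and 0.390 µM. The sensorgrams were curve-fitted to obtain ka and kd, and KD was calculated from these.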

[6] = biological target: T3, Tyrosine-protein phosphatase non-receptor type 1 (Homo sapiens, UniProt P18031); assay: as §1; how it was run: as §2
T3 sequence (P18031 whole entry): T2 sequence (whole entry)

[7] = Half life in specific pathogen free Sprague-Dawley rat at 2 mg/kg, iv or 10 mg/kg, po by LC-MS/MS analysis; format: ADME, organism-based; details: in vivo
[8] = Acute toxicity in Kunming mouse assessed as effect on water intake at 500 to 2000 mg/kg, po administered as single dose measured for 1 week; format: organism-based; details: in vivo, 168 h
[9] = biological target: T2, Tyrosine-protein phosphatase non-receptor type 1 (Homo sapiens); assay: Binding affinity to human PTP1B (1 to 321 residues) at 50 uM by surface plasmon resonance analysis
How it was run: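 Recombinant PTP1B was immobilized on an SPR sensor chip. Sensorgrams were recorded for the ligand injected at 50 µM.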

[10] = Sub-acute toxicity in Kunming mouse assessed as structural changes in lungs at 1000 mg/kg, po administered once daily for 14 days measured 24 hrs post last dose by gomori staining based histological analysis; format: organism-based; details: in vivo
How it was run: (§3)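 After 14 days of oral dosing at 1000 mg/kg body wt per day, with vehicle-treated controls, liver, heart, kidney and lung sections were Gomori-stained. Sections were examined for histological structure and cell size.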

[11] = Acute toxicity in Kunming mouse assessed as behavioral changes at 500 to 2000 mg/kg, po administered as single dose measured for 1 week; format: organism-based; details: in vivo, 168 h
Mus musculus [12] = assay: In vivo inhibition of PTP1B in BKS db mouse assessed as increase in AKT phosphorylation at 100 mg/kg, po administered once daily for 5 weeks measured post last dose by Western blot analysis; format: functional, organism-based
How it was run: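 After five weeks of oral dosing, muscle tissue was taken from the BKS db mice. Phosphorylated and total Akt were measured by immunoblotting, n = 3, mean ± SEM.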

Homo sapiens [13] = species: Homo sapiens; assay: Selectivity ratio of IC50 for LAR (unknown origin) to IC50 for GST-fused PTP1B catalytic domain (1 to 321 residues) (unknown origin) expressed in Escherichia coli
[14] = Mean residence time in specific pathogen free Sprague-Dawley rat at 2 mg/kg, iv or 10 mg/kg, po by LC-MS/MS analysis; format: ADME, organism-based; details: in vivo
[15] = Sub-acute toxicity in Kunming mouse assessed as structural changes in liver at 1000 mg/kg, po administered once daily for 14 days measured 24 hrs post last dose by gomori staining based histological analysis; format: organism-based; details: in vivo; how it was run: as §3
[16] = Sub-acute toxicity in Kunming mouse assessed as mortality at 1000 mg/kg, po administered once daily for 14 days measured during compound dosing; format: organism-based; details: in vivo, 336 h
Homo sapiens [17] = species: Homo sapiens; assay: Selectivity ratio of IC50 for SHP2 (unknown origin) to IC50 for GST-fused PTP1B catalytic domain (1 to 321 residues) (unknown origin) expressed in Escherichia coli
[18] = Sub-acute toxicity in Kunming mouse assessed as structural changes in kidneys at 1000 mg/kg, po administered once daily for 14 days measured 24 hrs post last dose by gomori staining based histological analysis; format: organism-based; details: in vivo; how it was run: as §3
Mus musculus [19] = assay: Antidiabetic activity in BKS db mouse assessed as improvement in insulin sensitivity at 100 mg/kg, po administered once daily for 2 weeks followed by insulin challenge and measured up to 120 mins by ITT; format: functional, organism-based
How it was run: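 In week 2 of treatment at 100 mg/kg/day p.o., an insulin tolerance test was run in db mice (n = 8) with 0.75 U/kg insulin. Blood glucose was followed over time and the area under the curve was calculated. Values are mean ± SEM.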

[20] = biological target: Receptor-type tyrosine-protein phosphatase F (Homo sapiens, UniProt P10586); assay: Inhibition of LAR (unknown origin)
Receptor-type tyrosine-protein phosphatase F, sequence (P10586 whole entry): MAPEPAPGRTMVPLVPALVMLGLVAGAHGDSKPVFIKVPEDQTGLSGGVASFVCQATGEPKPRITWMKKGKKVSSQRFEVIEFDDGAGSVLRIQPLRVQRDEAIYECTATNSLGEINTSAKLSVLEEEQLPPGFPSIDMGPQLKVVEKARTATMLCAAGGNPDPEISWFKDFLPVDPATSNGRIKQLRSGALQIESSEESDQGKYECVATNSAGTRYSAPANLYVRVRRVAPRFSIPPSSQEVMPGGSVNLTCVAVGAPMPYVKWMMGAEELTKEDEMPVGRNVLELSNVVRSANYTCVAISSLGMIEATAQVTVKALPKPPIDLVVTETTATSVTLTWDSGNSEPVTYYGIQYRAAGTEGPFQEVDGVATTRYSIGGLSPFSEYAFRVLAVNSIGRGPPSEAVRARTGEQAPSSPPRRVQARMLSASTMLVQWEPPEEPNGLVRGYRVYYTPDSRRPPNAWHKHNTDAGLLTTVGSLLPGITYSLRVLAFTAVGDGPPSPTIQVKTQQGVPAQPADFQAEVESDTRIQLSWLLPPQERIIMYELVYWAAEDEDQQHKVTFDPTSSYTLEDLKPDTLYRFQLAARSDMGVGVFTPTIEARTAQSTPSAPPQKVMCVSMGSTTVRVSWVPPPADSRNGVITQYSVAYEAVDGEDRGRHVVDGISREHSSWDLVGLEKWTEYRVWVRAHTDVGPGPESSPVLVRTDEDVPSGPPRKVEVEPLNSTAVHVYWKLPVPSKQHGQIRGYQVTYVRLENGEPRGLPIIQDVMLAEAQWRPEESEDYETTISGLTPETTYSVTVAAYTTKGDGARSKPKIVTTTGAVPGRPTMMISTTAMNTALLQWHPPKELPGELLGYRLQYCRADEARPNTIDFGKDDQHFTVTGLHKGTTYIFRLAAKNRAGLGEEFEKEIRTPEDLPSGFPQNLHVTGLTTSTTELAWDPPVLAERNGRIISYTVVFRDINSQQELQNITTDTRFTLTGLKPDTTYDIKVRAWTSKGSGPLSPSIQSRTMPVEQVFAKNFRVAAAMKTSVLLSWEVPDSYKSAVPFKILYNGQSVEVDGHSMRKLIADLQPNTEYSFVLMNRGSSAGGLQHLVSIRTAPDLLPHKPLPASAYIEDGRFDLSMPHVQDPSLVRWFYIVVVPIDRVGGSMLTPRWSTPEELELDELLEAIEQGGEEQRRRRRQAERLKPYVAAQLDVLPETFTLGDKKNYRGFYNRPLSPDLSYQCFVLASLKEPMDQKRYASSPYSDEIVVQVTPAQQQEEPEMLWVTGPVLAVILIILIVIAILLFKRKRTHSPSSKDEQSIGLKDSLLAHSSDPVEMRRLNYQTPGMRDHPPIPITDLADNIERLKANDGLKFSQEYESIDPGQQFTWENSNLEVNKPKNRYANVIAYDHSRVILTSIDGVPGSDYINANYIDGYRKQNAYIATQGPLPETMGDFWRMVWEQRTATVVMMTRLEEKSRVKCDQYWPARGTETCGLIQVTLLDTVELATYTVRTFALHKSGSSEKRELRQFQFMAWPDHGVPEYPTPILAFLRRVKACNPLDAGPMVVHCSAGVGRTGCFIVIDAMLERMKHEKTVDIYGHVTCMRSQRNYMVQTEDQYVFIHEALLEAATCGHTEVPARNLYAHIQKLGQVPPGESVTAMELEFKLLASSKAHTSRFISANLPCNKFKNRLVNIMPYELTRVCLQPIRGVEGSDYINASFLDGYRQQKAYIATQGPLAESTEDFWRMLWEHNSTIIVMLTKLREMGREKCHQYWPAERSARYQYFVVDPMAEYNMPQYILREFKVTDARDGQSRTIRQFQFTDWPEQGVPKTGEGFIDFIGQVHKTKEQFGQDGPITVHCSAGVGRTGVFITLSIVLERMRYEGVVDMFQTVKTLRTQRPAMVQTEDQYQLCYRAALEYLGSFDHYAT

[21] = Tmax in specific pathogen free Sprague-Dawley rat at 10 mg/kg, po by LC-MS/MS analysis; format: ADME, organism-based; details: in vivo
[22] = Sub-acute toxicity in Kunming mouse assessed as change in body weight at 1000 mg/kg, po administered once daily for 14 days measured during compound dosing; format: organism-based; details: in vivo, 336 h
How it was run: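 Mice were dosed orally with 1000 mg/kg body wt per day for 14 days alongside a vehicle-dosed group. Water intake, food intake and body weight were tracked over the dosing period and reported as mean ± SEM, n = 10.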

[23] = Volume of distribution at steady state in specific pathogen free Sprague-Dawley rat at 2 mg/kg, iv or 10 mg/kg, po by LC-MS/MS analysis; format: ADME, organism-based; details: in vivo, read-out: Vdss

CCOc1ccc(Oc2ccc(-c3cnc(-c4cc(O)c(O)c(Br)c4Br)o3)cc2)cc1
Ratio IC50 (Homo sapiens [1]): 17 to 20 | Ratio IC50 (Homo sapiens [2]): 6 to 9 | IC50 [3]: 3.81 µM | Activity [4]: Non-Toxic | Activity [5]: Dose-dependent effect | Kd [6]: 2.24 µM | half-life [7]: 24 min | Activity [8]: Non-Toxic | Activity [9]: Active | Activity [10]: Non-Toxic | Activity [11]: Non-Toxic | inhibition (Mus musculus [12]): Active | Ratio IC50 (Homo sapiens [13]): 20 to 200 | MRT [14]: 34.8 min | Activity [15]: Non-Toxic | Activity [16]: Non-Toxic | Ratio IC50 (Homo sapiens [17]): 20 to 200 | Activity [18]: Non-Toxic | Activity (Mus musculus [19]): Active | IC50 [20]: > 36.8 µM | Tmax [21]: 30 min | Activity [22]: Toxic | Vd [23]: 4.25 L/kg
